According to ChEMBL document CHEMBL3817843, “Understanding Oxadiazolothiazinone Biological Properties: Negative Inotropic Activity versus Cytochrome P450-Mediated Metabolism” (J Med Chem, 2016):
Calls of active or inactive are those of the source. The rule behind the calls is not given here.

Assays:
[1] = target: Cytochrome P450 3A4 (Homo sapiens, UniProt P08684); assay: Inhibition of CYP3A4 in human liver microsomes using midazolam as substrate after 4 mins by LC-MS analysis
[2] = Half life in human liver microsomes assessed as CYP-mediated compound degradation at 1 uM by LC-MS analysis
[3] = target: Voltage-gated L-type calcium channel (Rattus norvegicus, UniProt P22002+Q02485+P27732); assay: Displacement of [3H]Verapamil from LTCC PAA site in Sprague-Dawley rat cardiomyocytes after 60 mins by liquid scintillation counting analysis; type: cell-based
Procedure, shortened: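 Frozen pooled cardiomyocytes (at least three animals) resuspended in 50 mmol/L Tris-HCl pH 7.4, 0.15−0.3 mg protein/tube, 25 °C for 60 min. [3H]verapamil 0.5 nM displaced by unlabeled compound (0.1 nM−0.1 mM). Nonspecific binding defined with 0.1 mM verapamil. GF/C filtration, two washes with 20 mmol/L Tris-HCl, liquid scintillation counting, duplicate measurements.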

[4] = species on record: Rattus norvegicus; assay: Displacement of [3H]Isradipine from LTCC DHP site in Sprague-Dawley rat cardiomyocytes at 100 uM after 20 mins by liquid scintillation counting analysis; type: cell-based
Procedure, shortened: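 Rat cardiomyocytes pooled from at least three animals, stored frozen at −80 °C, 0.15−0.2 mg protein/tube. Incubated in 50 mmol/L Tris-HCl with 1.2 mmol/L MgCl2, pH 7.4, at 37 °C for 20 min with 0.1 nM (+)-[3H]isradipine and unlabeled compound (1 nM to 0.1 mM). Nonspecific binding defined with 0.1 mM isradipine. Filtered through PEI-presoaked GF/B filters; scintillation counting; duplicates.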

[5] = system: Left cardiac atrium; assay: Negative inotropic activity in potassium depolarized guinea pig left atrium assessed as reduction in developed tension at 10^-8 M after 30 mins; type: functional; conditions: Cavia porcellus
[6] = system: Left cardiac atrium; assay: Potentiation of diltiazem-induced negative inotropic activity in potassium depolarized guinea pig left atrium assessed as reduction in developed tension at 10^-8 M preincubated for 30 mins followed by diltiazem addition; type: functional; conditions: Cavia porcellus
Procedure, shortened: (§1)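 Guinea pig left atria driven at 1 Hz. Pretreated with compound at 0.01 μM, added 30 min before diltiazem, verapamil or nifedipine. Blocker concentration−response curves analysed by probit (Litchfield and Wilcoxon), n = 6−7. Data given as mean ±, Student's t test.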

[7] = system: Left cardiac atrium; assay: Potentiation of nifedipine-induced negative inotropic activity in potassium depolarized guinea pig left atrium assessed as reduction in developed tension at 10^-8 M preincubated for 30 mins followed by nifedipine addition; type: functional; conditions: Cavia porcellus; procedure, shortened: as §1
[8] = system: Aorta; assay: Vasorelaxant activity in potassium depolarized guinea pig aorta assessed as relaxation of calcium-induced contraction at 10^-6 M after 30 mins; type: functional, tissue-based; conditions: Cavia porcellus
Procedure, shortened: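 Guinea pig aortic strips depolarized with K+ (80 mM). Calcium-induced contraction measured; inhibition expressed as percent change from control, n = 3−5.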

[9] = system: Aorta; assay: Inhibition of diltiazem-induced vasorelaxant activity in potassium depolarized guinea pig aorta assessed as relaxation of calcium-induced contraction at 10^-6 M preincubated for 30 mins followed by diltiazem addition; type: functional, tissue-based; conditions: Cavia porcellus
Procedure, shortened: (§2)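 K+-depolarized (80 mM) guinea pig aortic strips contracted with calcium. Compound at 1 μM added 30 min before diltiazem, verapamil or nifedipine. Response expressed as percent change from control. Data given as mean ±, Student's t test.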

[10] = system: Aorta; assay: Inhibition of verapamil-induced vasorelaxant activity in potassium depolarized guinea pig aorta assessed as relaxation of calcium-induced contraction at 10^-6 M preincubated for 30 mins followed by verapamil addition; type: functional, tissue-based; conditions: Cavia porcellus; procedure, shortened: as §2
[11] = system: Left cardiac atrium; assay: Negative inotropic activity in potassium depolarized guinea pig left atrium assessed as reduction in developed tension at 10^-8 M preincubated for 30 mins followed by 0.5 uM nifedipine addition; type: functional, Cavia porcellus; design: scale not given: the % may be the effect or the level left
[12] = system: Left cardiac atrium; assay: Negative inotropic activity in potassium depolarized guinea pig left atrium assessed as reduction in developed tension at 10^-8 M preincubated for 30 mins followed by 5 uM diltiazem addition; type: functional, Cavia porcellus; design: scale not given: the % may be the effect or the level left
[13] = system: Left cardiac atrium; assay: Negative inotropic activity in potassium depolarized guinea pig left atrium assessed as EC50 for nifedipine at 10^-8 M preincubated for 30 mins followed by nifedipine addition; type: functional; conditions: Cavia porcellus; procedure, shortened: as §1
[14] = system: Left cardiac atrium; assay: Negative inotropic activity in potassium depolarized guinea pig left atrium assessed as EC50 for verapamil at 10^-8 M preincubated for 30 mins followed by verapamil addition; type: functional; conditions: Cavia porcellus; procedure, shortened: as §1
[15] = system: Aorta; assay: Vasorelaxant activity in potassium depolarized guinea pig aorta assessed as inhibition of calcium-induced contraction at 10^-8 M preincubated for 30 mins followed by 0.5 uM nifedipine addition; type: functional, Cavia porcellus; design: scale not given: the % may be the effect or the level left
[16] = system: Aorta; assay: Vasorelaxant activity in potassium depolarized guinea pig aorta assessed as inhibition of calcium-induced contraction at 10^-6 M preincubated for 30 mins followed by 0.5 uM nifedipine addition; type: functional, Cavia porcellus; design: scale not given: the % may be the effect or the level left; procedure, shortened: as §2
[17] = system: Aorta; assay: Vasorelaxant activity in potassium depolarized guinea pig aorta assessed as inhibition of calcium-induced contraction at 10^-8 M preincubated for 30 mins followed by 5 uM verapamil addition; type: functional, Cavia porcellus; design: scale not given: the % may be the effect or the level left
[18] = system: Aorta; assay: Vasorelaxant activity in potassium depolarized guinea pig aorta assessed as inhibition of calcium-induced contraction at 10^-8 M preincubated for 30 mins followed by 50 uM diltiazem addition; type: functional, Cavia porcellus; design: scale not given: the % may be the effect or the level left
[19] = system: Aorta; assay: Vasorelaxant activity in potassium depolarized guinea pig aorta assessed as inhibition of calcium-induced contraction at 10^-6 M preincubated for 30 mins followed by 50 uM diltiazem addition; type: functional, Cavia porcellus; design: scale not given: the % may be the effect or the level left; procedure, shortened: as §2
[20] = system: Aorta; assay: Vasorelaxant activity in potassium depolarized guinea pig aorta assessed as IC50 for diltiazem at 10^-8 M preincubated for 30 mins followed diltiazem addition; type: functional, tissue-based; conditions: Cavia porcellus
[21] = target: Cytochrome P450 2C19 (Homo sapiens, UniProt P33261); assay: Inhibition of CYP2C19 in human liver microsomes using (S)-mephenytoin as substrate after 40 mins by LC-MS analysis
Chain of Cytochrome P450 2C19 (P33261 whole entry): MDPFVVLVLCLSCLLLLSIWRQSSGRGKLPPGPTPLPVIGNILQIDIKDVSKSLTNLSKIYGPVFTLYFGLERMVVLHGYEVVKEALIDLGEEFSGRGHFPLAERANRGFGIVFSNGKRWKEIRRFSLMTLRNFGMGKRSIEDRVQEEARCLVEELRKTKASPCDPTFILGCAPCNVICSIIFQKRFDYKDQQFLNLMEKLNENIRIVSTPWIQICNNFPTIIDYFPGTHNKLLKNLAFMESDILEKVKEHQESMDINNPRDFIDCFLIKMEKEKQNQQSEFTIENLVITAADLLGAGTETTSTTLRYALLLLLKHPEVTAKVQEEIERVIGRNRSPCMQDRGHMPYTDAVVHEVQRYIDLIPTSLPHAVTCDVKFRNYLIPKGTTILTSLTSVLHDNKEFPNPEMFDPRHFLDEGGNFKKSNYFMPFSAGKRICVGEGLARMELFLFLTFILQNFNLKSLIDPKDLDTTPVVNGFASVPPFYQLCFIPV

[22] = system: Liver microsome; assay: Stability in human liver microsomes at 1 uM after 2 to 60 mins by LC-MS analysis in absence of NADPH
[23] = system: Left cardiac atrium; assay: Negative inotropic activity against potassium depolarized guinea pig left atrium assessed as decrease in nifedipine EC50 at 10^-8 M preincubated for 30 mins followed by nifedipine addition relative to control; type: functional, Cavia porcellus
Procedure, shortened: (§3)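 Isolated guinea pig left atria, electrically driven at 1 Hz. The pretreatment agent (0.01 μM) was added to the bath 30 min before the L-type calcium channel blocker. Blocker concentration–response curves were then run to obtain the negative inotropic EC50, which was compared with the EC50 for the blocker alone. Data were compared by Student's t test.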

[24] = system: Left cardiac atrium; assay: Negative inotropic activity against potassium depolarized guinea pig left atrium assessed as decrease in verapamil EC50 at 10^-8 M preincubated for 30 mins followed by verapamil addition relative to control; type: functional, Cavia porcellus; procedure, shortened: as §3
[25] = system: Left cardiac atrium; assay: Negative inotropic activity against potassium depolarized guinea pig left atrium assessed as decrease in diltiazem EC50 at 10^-8 M preincubated for 30 mins followed by diltiazem addition relative to control; type: functional, Cavia porcellus; procedure, shortened: as §3
[26] = system: Aorta; assay: Inhibition of verapamil-induced vasorelaxant activity in potassium depolarized guinea pig aorta assessed as relaxation of calcium-induced contraction at 10^-8 M preincubated for 30 mins followed by verapamil addition; type: functional, tissue-based; conditions: Cavia porcellus
[27] = system: Aorta; assay: Inhibition of nifedipine-induced vasorelaxant activity in potassium depolarized guinea pig aorta assessed as relaxation of calcium-induced contraction at 10^-8 M preincubated for 30 mins followed by nifedipine addition; type: functional, tissue-based; conditions: Cavia porcellus

Chain of Cytochrome P450 3A4 (P08684 whole entry): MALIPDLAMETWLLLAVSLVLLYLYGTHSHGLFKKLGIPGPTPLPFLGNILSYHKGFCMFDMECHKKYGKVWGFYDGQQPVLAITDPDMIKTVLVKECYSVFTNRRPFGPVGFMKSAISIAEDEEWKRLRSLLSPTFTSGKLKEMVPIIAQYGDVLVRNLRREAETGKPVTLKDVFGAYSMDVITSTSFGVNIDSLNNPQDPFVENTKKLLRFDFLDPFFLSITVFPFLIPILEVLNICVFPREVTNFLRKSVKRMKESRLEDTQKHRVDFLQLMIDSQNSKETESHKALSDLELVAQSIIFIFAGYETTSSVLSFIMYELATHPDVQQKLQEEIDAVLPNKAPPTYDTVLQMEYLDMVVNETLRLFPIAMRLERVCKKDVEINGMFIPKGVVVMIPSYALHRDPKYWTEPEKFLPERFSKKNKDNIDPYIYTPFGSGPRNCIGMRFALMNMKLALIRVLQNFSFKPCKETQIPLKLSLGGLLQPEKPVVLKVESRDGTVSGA

IC50 [1]: > 20 µM | half-life at 1 µM [2]: 53 min | IC50 [3]: 18.3 µM | inhibition (INH) ([3]; rat, 1 h): Dose-dependent effect | inhibition [4]: 40% | EC50 [13]: 22 nM | EC50 [14]: 50 nM | IC50 [20]: 470 nM | IC50 [21]: 1800 nM | Stability [22]: Stable
SMILES: CCOC1(c2ccc(Br)cc2)SC=C(C)n2c1noc2=O (stereo not drawn)
Activity [5]: inactive | Activity [6]: Active | Activity [7]: Active | inhibition [8]: inactive | inhibition [9]: Active | inhibition [10]: Active | Activity [11]: 94% | Activity [12]: 92% | Activity [15]: 10% | Activity [16]: 11% | Activity [17]: 20% | Activity [18]: 64% | Activity [19]: 18% | fold change (FC) [23]: 11.8 | fold change (FC) [24]: 12 | fold change (FC) [25]: 3.3 | inhibition [26]: Active | inhibition [27]: Active
